Laboratory results: paper PMC8975796 (Clinical Pharmacokinetics, 2021)
Values joined by “and” are separate entries in the source; they are usually repeats but may differ in a detail not shown here. Equal values may be shown once. Read-outs that look alike come from different tables or passages of the source. Marks after values point to notes of the source that are not given here.

Columns and labels:
[1] = type: in vivo, human; conditions: for RLIN, linearity factor (ratio of multiple-dose AUC0–12 to single-dose AUC): 600 mg BID with food; for RAAUC, accumulation ratio based on AUC0–12 / RACmax, accumulation ratio based on Cmax: multiple (day 7) vs single (day 1) dosing, 600 mg BID; for trough concentrations reached steady-state levels after: BID treatment 600 mg
Procedure, shortened: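 Fifteen healthy men took 600 mg (two 300 mg tablets) 30 min after starting a standardized meal on day 1, then twice daily on days 4–7. Plasma was sampled to 72 h after the single dose, at trough on days 4–6, and to 12 h on day 7. Samples underwent solid-phase extraction and LC-MS/MS. Accumulation ratios compared multiple- with single-dose AUC0–12 and Cmax. RLIN was multiple-dose AUC0–12 over single-dose AUC0–inf.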

[2] = ARIADME phase I pharmacokinetics/bioavailability study; type: in vivo, human; conditions: for Cmax: healthy male subjects; for CL renal: plasma and urine, CLR; for half-life: t½; for AUC(0-inf): AUC0–inf; for AUC(0-t): AUC0–tlast; for tmax: median (range)
Procedure, shortened: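 Six healthy fasted men took one oral 300 mg tablet, then a 100 µg IV 14C-microtracer as a 15-min infusion ending 3 h post-dose. Six others took an oral 14C-dose of 300 mg in aqueous propylene glycol solution (≤ 6.3 MBq). Oral plasma levels were measured by validated HPLC-MS, and IV levels by LC fractionation with accelerator MS. Values are geometric mean (CV%).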

[3] = type: in vivo, human; conditions: for Cmax increase vs healthy subjects / exposure (AUC0–48) increase vs healthy subjects: single 600 mg with food
Procedure, shortened: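 Open-label, parallel-group, multicenter trial in men aged 45–79. Groups were Child–Pugh B cirrhosis, severe renal impairment (eGFR 15–29 mL/min/1.73 m2, MDRD equation), and age- and weight-matched healthy controls. Each took two 300 mg tablets 30 min after starting a standardized breakfast. Plasma was sampled pre-dose to 48 h and assayed by validated LC-MS/MS. Parameters used total and unbound concentrations.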

plasma proteins [4] = assay: In vitro plasma protein binding; type: in vitro ADME; conditions: human plasma (data on file)
plasma proteins [5] = type: in vitro ADME, human; conditions: ex vivo samples after single oral administration of darolutamide 600 mg
Procedure, shortened: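 Unbound fractions of the parent, both diastereomers and keto metabolite were measured by equilibrium dialysis. Plasma came from healthy male subjects and from non-cancer patients with moderate hepatic or severe renal impairment, after a single oral 600 mg dose taken with food.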

[6] = Solubility in fed vs fasted state simulated intestinal fluid; type: physicochemical; conditions: in vitro data (data on file)
[7] = test system: patients with nonmetastatic castration-resistant prostate cancer (CRPC); conditions: 600 mg BID, cited from earlier work
[8] = cited from earlier work
[9] = nonmetastatic CRPC, cited from earlier work
[10] = Day 1 (single dose) 600 mg oral with food, median (range)
[11] = Day 7 (multiple doses) 600 mg BID oral with food, median (range)
[12] = 100 µg IV 14C-microtracer, 15-min infusion, geometric mean (CV%)
[13] = male, human, plasma, iv, 100 µg
[14] = male, human, plasma, po, 300 mg, single 300 mg oral 14C-solution, fasted, geometric mean (CV%)
[15] = male, human, plasma, po, 300 mg, single 300 mg oral tablet, fasted, geometric mean (CV%)
[16] = male, human, plasma, po, 600 mg
[17] = moderate hepatic impairment (Child–Pugh class B)

SMILES: C[C@H](O)c1cc(C(=O)N[C@@H](C)Cn2ccc(-c3ccc(C#N)c(Cl)c3)n2)n[nH]1 [(S,S)-darolutamide]
- RLIN, linearity factor (ratio of multiple-dose AUC0–12 to single-dose AUC) [1]: 1.1
- tmax [1, 10]: 5.98 (2.50–8.00) h
- tmax [1, 11]: 3.98 (0.00–6.02) h
- RAAUC, accumulation ratio based on AUC0–12 [1]: 2.3
- RACmax, accumulation ratio based on Cmax [1]: 2.0

SMILES: CC(=O)c1cc(C(=O)N[C@@H](C)Cn2ccc(-c3ccc(C#N)c(Cl)c3)n2)[nH]n1 [Keto-darolutamide, keto-darolutamide]
- metabolite:parent total concentration ratio based on AUC0–inf ([2]; IV microtracer dose): 1.50
- metabolite:parent total concentration ratio based on AUC0–inf ([2]; oral solution dose): 2.06
- metabolite:parent total concentration ratio based on AUC0–inf ([2]; oral tablet dose): 1.67 and 1.7
- RLIN, linearity factor (ratio of multiple-dose AUC0–12 to single-dose AUC) [1]: 1.2
- trough concentrations reached steady-state levels after [1]: 1 days
- tmax [1, 10]: 4.00 (2.50–6.02) h
- tmax [1, 11]: 3.00 (1.48–5.97) h
- plasma exposure of keto-darolutamide vs darolutamide ([1]; after single and multiple dosing of darolutamide): approximately twofold higher
- RAAUC, accumulation ratio based on AUC0–12 [1]: 2.2
- RACmax, accumulation ratio based on Cmax [1]: 2.0
- plasma exposure (AUC0–48) vs healthy subjects ([3]; patients with renal or hepatic impairment, increase less pronounced than for darolutamide): increased
- mean free (unbound) fraction (plasma proteins [4]): 0.2% and < 1%
- mean free (unbound) fraction in plasma (plasma proteins [5]): 0.12%

SMILES: CC(O)c1cc(C(=O)N[C@@H](C)Cn2ccc(-c3ccc(C#N)c(Cl)c3)n2)[nH]n1 (stereo partly shown) [Darolutamide]
- AUC0–inf [2, 12]: 13,645 (39.5)^a h⋅pg eq/mL
- fraction absorbed based on amount of total 14C-radioactivity excreted in urine ([2]; 300 mg oral solution): 127%
- fraction absorbed based on plasma AUC of total 14C-radioactivity ([2]; 300 mg oral solution): 109%
- Cmax [2, 12]: 4127 (27.4)^a pg eq/mL
- CL renal ([2]; male, human, po, 300 mg, single 300 mg oral 14C-solution, fasted, geometric mean (CV%)): 7.73 mL/min
- CL renal ([2]; male, human, po, 300 mg, single 300 mg oral tablet, fasted, geometric mean (CV%)): 6.52 mL/min
- Vd [2, 13]: 119 L
- clearance [2, 13]: 116 mL/min
- half-life ([2]; male, human, plasma, iv, 100 µg, 100 µg IV 14C-microtracer, 15-min infusion, geometric mean (CV%)): 11.8 h
- AUC(0-inf) [2, 14]: 45600 ng·h/mL
- AUC(0-inf) [2, 15]: 12900 ng·h/mL
- AUC(0-t) [2, 14]: 45300 ng·h/mL
- AUC(0-t) [2, 15]: 12400 ng·h/mL
- Cmax ([2]; male, human, plasma, po, 300 mg, Cmax, single 300 mg oral 14C-solution, fasted, geometric mean (CV%)): 3820 ng/mL
- Cmax ([2]; male, human, plasma, po, 300 mg, Cmax, single 300 mg oral tablet, fasted, geometric mean (CV%)): 800 ng/mL
- bioavailability ([2]; male, human, plasma, po, 300 mg, F (absolute oral bioavailability), single 300 mg oral 14C-solution, fasted, geometric mean (CV%)): 98.9%
- bioavailability ([2]; male, human, plasma, po, 300 mg, F (absolute oral bioavailability), single 300 mg oral tablet, fasted, geometric mean (CV%)): 29.9%
- Vd/F [2, 14]: 101 L
- Vd/F [2, 15]: 514 L
- bioavailability ([2]; male, human, plasma, po, 300 mg, absolute bioavailability, single 300 mg oral solution, fasted): 98.9%
- tmax ([2]; male, human, plasma, po, 300 mg, single 300 mg oral 14C-solution, fasted): 1.58 h
- tmax ([2]; male, human, plasma, po, 300 mg, single 300 mg oral tablet, fasted): 3.5 h
- half-life [2, 14]: 10.6 h
- half-life [2, 15]: 15.3 h
- CL/F ([2]; single 300 mg oral 14C-solution, fasted, geometric mean (CV%)): 110 (21.3) mL/min
- absolute bioavailability ([2]; single 300 mg oral solution, fasted): ~ 100%
- CL/F ([2]; single 300 mg oral tablet, fasted, geometric mean (CV%)): 388 (36.2) mL/min
- mean AUC0–inf, oral solution higher than tablet formulation ([2]; single 300 mg, fasted): 3.5 fold
- mean Cmax, oral solution higher than tablet formulation ([2]; single 300 mg, fasted): 4.8 fold
- absolute bioavailability based on AUC0–inf ([2]; single 300-mg oral tablet, fasted state, IV microtracer as reference): ~ 30%
- mean whole blood:plasma ratio of total 14C-radioactivity ([2]; single oral solution dose): 0.7
- RLIN, linearity factor (ratio of multiple-dose AUC0–12 to single-dose AUC) [1]: 1.1
- trough concentrations reached steady-state levels after [1]: 1 days
- tmax [1, 10]: 5.97 (2.50–7.95) h
- tmax [1, 11]: 3.98 (2.00–5.98) h
- half-life ([1]; male, human, plasma, oral, 600 mg): 13 h
- AUC(0-inf) [1, 16]: 26200 ng·h/mL
- half-life [1, 16]: 11.6 h
- tmax ([1]; male, human, plasma, po, 600 mg, median time to peak concentration, oral tablet, single dosing of 600 mg): 4 to 6 h
- RAAUC, accumulation ratio based on AUC0–12 [1]: 2.1
- RACmax, accumulation ratio based on Cmax [1]: 1.9
- mean peak plasma concentration ([1]; single oral dose 600 mg with food, healthy male subjects): 1.77 µg/mL
- time to steady state ([1]; twice-daily dosing): approximately 2 days
- tmax ([3]; Moderate hepatic impairment, single oral 600 mg with food, median (range)): 4.00 (4.00–8.00) h
- tmax ([3]; Severe renal impairment, single oral 600 mg with food, median (range)): 4.00 (3.00–12.0) h
- tmax [3, 16]: 4 h
- terminal t½ compared with healthy subjects ([3]; moderate hepatic impairment): did not change
- Cmax increase vs healthy subjects [3, 17]: 1.5 fold
- exposure (AUC0–48) increase vs healthy subjects [3, 17]: 1.9 fold
- terminal t½ vs healthy subjects ([3]; severe renal impairment): prolonged
- Cmax increase vs healthy subjects ([3]; severe renal impairment): 1.6 fold
- exposure (AUC0–48) increase vs healthy subjects ([3]; severe renal impairment): 2.5 fold
- mean free (unbound) fraction (plasma proteins [4]): ~ 8% and 8%
- mean free (unbound) fraction in plasma (plasma proteins [5]): 7.8%
- solubility in fed vs fasted state simulated intestinal fluid [6]: improved solubility
- overall survival hazard ratio vs placebo ([7]; 95% confidence interval 0.53–0.88, p = 0.003): 0.69
- metastasis-free survival ([7]; p < 0.001 vs placebo): 40.4 months
- absolute bioavailability of tablet given with food [8]: 60–75%
- exposure vs patients with normal organ function ([9]; patients with mild hepatic impairment): not higher
- exposure vs patients with normal organ function ([9]; patients with mild or moderate renal impairment): at most only slightly higher

SMILES: C[C@@H](Cn1ccc(-c2ccc(C#N)c(Cl)c2)n1)NC(=O)c1cc([C@@H](C)O)[nH]n1 [(S,R)-darolutamide]
- clearance, (S,R)-darolutamide higher vs (S,S)-darolutamide ([2]; after the IV dose): 2.9 fold
- RLIN, linearity factor (ratio of multiple-dose AUC0–12 to single-dose AUC) [1]: 0.9
- Terminal t½ ([1]; Day 1 (single dose) 600 mg oral with food, geometric mean/geometric CV% (range)): 14.5 h
- tmax [1, 10]: 3.97 (1.02–6.02) h
- tmax [1, 11]: 3.00 (0.967–4.00) h
- RAAUC, accumulation ratio based on AUC0–12 [1]: 1.2
- RACmax, accumulation ratio based on Cmax [1]: 1.2
